Assay [1] relates to Huh-7. As to the kind of experiment: Induction of apoptosis in human HuH7 cells assessed as horseshoe nuclear structure at 10 uM after 48 hrs by Hoechst 33258 staining-based immunofluorescence microscopy. The assay is classed as functional, cell-based. In outline: (§1)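 Cells on coverslips were incubated overnight, then treated with 10 µM compound or DMSO for 48 h. They were washed in ice-cold PBS, fixed in cold methanol for 10 min, and stained with 1 µg/mL Hoechst 33258 for 5 min in the dark. Nuclei were examined by fluorescence microscopy with a 40x objective.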

Assay [2] can be described thus: Cytotoxicity against human Mahlavu cells assessed as growth inhibition after 72 hrs by sulforhodamine B assay. It is filed as functional, cell-based. To be noted: Homo sapiens, Mahlavu, 72 h; read-out: IC50. In outline:
(§2)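 Cells were grown at 37°C, 5% CO2 in DMEM with 10% FBS. They were seeded at 1000–3000 cells/well, grown 24 h, then exposed to compound at 2.5–40 µM for 72 h. Cells were fixed in 10% TCA for 1 h at 4°C, stained with 0.4% SRB in 1% acetic acid for 10 min, and the dye solubilized in 10 mM Tris. Absorbance was read at 515 nm; runs were in triplicate; IC50 was calculated, with fits of R2 0.8–1 accepted.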

In assay [3] the test system is Huh-7. As to the kind of experiment: Induction of apoptosis in human HuH7 cells assessed as PARP cleavage after 24 to 48 hrs by Western blot analysis. The assay is classed as functional, cell-based. Put shortly: (§3)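 Cells were exposed to compound or DMSO control for 24 or 48 h. Lysates were loaded at […] protein per lane and immunoblotted with antibodies diluted 1:100 to 1:500 in 5% BSA-TBS-T. Targets were p-Akt (Ser473), Akt, p-GSK3-α/β (Ser21/9), GSK3-α/β, SAPK/JNK, p-SAPK/JNK (Thr183/Tyr185), PARP, p-β-catenin, β-catenin, cyclin D1, p-ASK1 (S83) and p-ASK1 (S966). Actin served as the loading control.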

The next assay has as its system MCF7. The assay is described as follows: Cytotoxicity against human MCF7 cells assessed as growth inhibition after 72 hrs by sulforhodamine B assay. To be noted: Homo sapiens, MCF7, 72 h; read-out: IC50. The assay is classed as functional, cell-based. In outline:
as §2

The test system of assay [4] is Huh-7. The assay is described as follows: Induction of apoptosis in human HuH7 cells assessed as nuclear condensation at 10 uM after 48 hrs by Hoechst 33258 staining-based immunofluorescence microscopy. The assay is classed as functional, cell-based. In outline:
as §1

For assay [5], the system named is Huh-7. As to the kind of experiment: Cytotoxicity against human HuH7 cells assessed as cell impedance at IC25 to IC100 measured every 30 mins for 72 hrs by RT-CES assay. The assay is classed as functional, cell-based. To be noted: TDE = time-dependent effect. In outline:
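Huh7 cells were seeded at 1000–5000 cells/well on electrode plates. […] Impedance was read as cell index every 10 min for the first 24 h, then every 30 min, over 72 h. Data were normalized to DMSO; inhibition (%) = [1 − (CI treated/CI DMSO)] × 100. Each experiment was run at least three times.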

The target in assay [6] is T1, Catenin beta-1 (Homo sapiens) (UniProt P35222).
T1 sequence (whole entry): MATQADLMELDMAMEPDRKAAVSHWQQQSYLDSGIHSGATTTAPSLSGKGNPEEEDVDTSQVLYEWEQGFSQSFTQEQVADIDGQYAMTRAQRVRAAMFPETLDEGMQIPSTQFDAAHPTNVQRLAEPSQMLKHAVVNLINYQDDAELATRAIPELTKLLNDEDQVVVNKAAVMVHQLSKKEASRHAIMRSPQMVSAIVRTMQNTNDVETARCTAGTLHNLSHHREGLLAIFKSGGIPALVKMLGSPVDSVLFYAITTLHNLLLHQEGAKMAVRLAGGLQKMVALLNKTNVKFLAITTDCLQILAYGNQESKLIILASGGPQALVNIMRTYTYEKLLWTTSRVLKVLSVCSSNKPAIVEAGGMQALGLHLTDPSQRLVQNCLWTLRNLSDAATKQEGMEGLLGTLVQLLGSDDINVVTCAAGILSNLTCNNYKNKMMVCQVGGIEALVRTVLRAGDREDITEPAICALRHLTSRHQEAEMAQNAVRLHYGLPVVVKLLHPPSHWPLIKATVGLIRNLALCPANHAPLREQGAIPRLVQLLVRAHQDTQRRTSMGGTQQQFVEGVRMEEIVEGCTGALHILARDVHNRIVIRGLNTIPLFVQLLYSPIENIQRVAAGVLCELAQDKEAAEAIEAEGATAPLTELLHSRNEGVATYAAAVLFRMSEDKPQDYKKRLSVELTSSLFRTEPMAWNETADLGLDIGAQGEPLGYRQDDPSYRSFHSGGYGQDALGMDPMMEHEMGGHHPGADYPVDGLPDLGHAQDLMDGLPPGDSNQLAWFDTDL
As to the kind of experiment: Induction of beta-catenin phosphorylation in human Mahlavu cells after 24 to 48 hrs by Western blot analysis. It is filed as cell-based. Put shortly:
as §3

Assay [7] deals with Huh-7. The assay is described as follows: Induction of apoptosis in human HuH7 cells assessed as decrease in cyclin D1 level after 24 to 48 hrs by Western blot analysis. The assay is classed as functional, cell-based. Put shortly:
as §3
In general terms: Immunoblotting shows a protein as a band on a membrane.

Assay [8] deals with Huh-7. As to the kind of experiment: Induction of oxidative stress in human HuH7 cells assessed as ROS accumulation at 10 uM after 48 hrs by flow cytometry analysis. It is filed as functional, cell-based. Put shortly: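 Huh7 and Mahlavu cells were treated after 24 h with 10 µM compound or DMSO for 48 h. Cells were then trypsinized and processed with a MUSE oxidative stress kit for flow cytometric counting of ROS-positive cells. Cells grown in selenium-deficient serum-free medium served as the positive control.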

Assay [9] is described as follows: Cytotoxicity against human HCT116 cells assessed as growth inhibition after 72 hrs by sulforhodamine B assay. To be noted: Homo sapiens, HCT-116, 72 h; read-out: IC50. It is filed as functional, cell-based, HCT-116. In outline:
as §2

The target in assay [10] is RAC-alpha serine/threonine-protein kinase (Homo sapiens) (UniProt P31749). The assay is described as follows: Inhibition of Akt phosphorylation in human HuH7 cells after 24 to 48 hrs by Western blot analysis. To be noted: Huh-7. The assay is classed as cell-based. In outline: as §3
RAC-alpha serine/threonine-protein kinase (Homo sapiens), sequence (P31749 whole entry): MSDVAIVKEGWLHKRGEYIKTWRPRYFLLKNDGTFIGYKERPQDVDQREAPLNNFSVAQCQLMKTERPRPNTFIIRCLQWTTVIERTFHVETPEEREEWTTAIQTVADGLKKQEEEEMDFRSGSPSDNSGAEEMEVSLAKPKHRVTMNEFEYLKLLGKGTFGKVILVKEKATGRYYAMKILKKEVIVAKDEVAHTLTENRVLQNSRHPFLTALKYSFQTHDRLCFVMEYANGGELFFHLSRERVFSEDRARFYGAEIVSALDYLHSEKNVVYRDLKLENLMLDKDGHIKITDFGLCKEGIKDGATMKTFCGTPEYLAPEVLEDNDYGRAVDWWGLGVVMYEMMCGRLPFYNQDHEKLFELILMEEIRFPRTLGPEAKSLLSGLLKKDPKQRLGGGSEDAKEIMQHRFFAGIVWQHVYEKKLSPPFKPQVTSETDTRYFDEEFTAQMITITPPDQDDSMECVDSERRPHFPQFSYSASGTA

Calls of active or inactive are those of the source. No cut-off for these calls is given here.

In general, IC50 refers to the concentration that gives 50% inhibition.

With `Cc1ccc(C2=Nn3c(nnc3C(C)c3ccc(CC(C)C)cc3)SC2)cc1` (configuration not stated), the result (in the assay on Huh-7 [1]; in the assay on Huh-7 [3]; in the assay on Huh-7 [4]; in [6]; in the assay on Huh-7 [7]; in the assay with Huh-7 [8]) was Active. The IC50 was 8.5 µM in [2], 6.3 µM in the assay with MCF7 and 4 µM in assay [9]. Besides, the Activity result with Huh-7 [5] was “tde”. Moreover, the inhibition result in [10] is “Active”.
With `COc1ccc(C2=Nn3c(nnc3C(C)c3ccc(CC(C)C)cc3)SC2)cc1` (configuration not stated), the result (in the assay on Huh-7 [1]; in the assay with Huh-7 [3]; in the assay with Huh-7 [4]; in assay [6]; in the assay with Huh-7 [7]; with Huh-7 [8]) was Active. The values for the IC50 (in assay [2]; in the assay on MCF7; in assay [9]) were 13.6 µM, 5.2 µM and 4.2 µM, respectively. Moreover, in the assay with Huh-7 [5], the Activity result is “tde”. Moreover, the inhibition entry in [10] is “Active”.

Values taken from ChEMBL document CHEMBL3751842, “Novel triazolothiadiazines act as potent anticancer agents in liver cancer cells through Akt and ASK-1 proteins” (Bioorg Med Chem, 2016).
